The target of this assay is Metabotropic glutamate receptor 6 (Homo sapiens) (UniProt O15303). Briefly: human mGlu6 allosteric modulation, selectivity assay for mGlu5 silent allosteric modulator project, cell-based, HEK293A, Galpha15, calcium mobilization (AID 652205). To be noted: HEK293A hmGlu6+Galpha15, Fluo4 calcium mobilization, glutamate CRC; at 10 µM. The gist of the method:
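System: HEK293 cells co-expressing human mGlu6 receptor and Galpha15; incubation: dye loading 60 min, 37 °C, compound at 20 s; detection: Fluo-4 calcium mobilization fluorescence; compound dosing: single test compound dose of 10 µM, 1% DMSO; medium: HBSS with 2.5 mM probenecid and 20 mM HEPES, pH 7.4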
In general terms: Calcium assays in cells follow changes in intracellular calcium, usually with a dye or a luminescent sensor.

SMILES strings stand for the structures. Activity calls are given as the source filed them. How the calls were made is not given here.

Sequence of Metabotropic glutamate receptor 6 (Homo sapiens) (O15303 whole entry, looked up): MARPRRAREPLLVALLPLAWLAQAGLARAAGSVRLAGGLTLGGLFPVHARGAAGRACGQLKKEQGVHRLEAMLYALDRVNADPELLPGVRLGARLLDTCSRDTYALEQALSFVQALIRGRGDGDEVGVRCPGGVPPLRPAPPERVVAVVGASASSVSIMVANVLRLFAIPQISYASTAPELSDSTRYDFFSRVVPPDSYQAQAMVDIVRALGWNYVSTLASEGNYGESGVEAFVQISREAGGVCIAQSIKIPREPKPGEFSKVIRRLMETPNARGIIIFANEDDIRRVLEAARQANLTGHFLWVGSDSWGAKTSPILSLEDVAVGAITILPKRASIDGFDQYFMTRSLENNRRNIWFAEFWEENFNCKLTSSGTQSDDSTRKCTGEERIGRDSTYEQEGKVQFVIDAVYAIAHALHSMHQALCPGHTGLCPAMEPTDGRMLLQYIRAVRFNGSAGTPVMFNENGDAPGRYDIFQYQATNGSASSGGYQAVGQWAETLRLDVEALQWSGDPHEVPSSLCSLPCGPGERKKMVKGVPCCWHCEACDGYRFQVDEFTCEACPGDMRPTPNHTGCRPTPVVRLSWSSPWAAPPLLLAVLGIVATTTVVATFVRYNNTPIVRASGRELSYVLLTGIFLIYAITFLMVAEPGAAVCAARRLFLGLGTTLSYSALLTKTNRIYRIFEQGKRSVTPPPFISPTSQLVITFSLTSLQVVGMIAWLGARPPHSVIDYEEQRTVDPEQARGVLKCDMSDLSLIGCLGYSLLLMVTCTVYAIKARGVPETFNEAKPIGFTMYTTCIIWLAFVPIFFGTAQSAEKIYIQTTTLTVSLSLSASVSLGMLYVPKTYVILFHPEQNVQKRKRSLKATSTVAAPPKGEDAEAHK

Regarding `O=C(c1ccc(C#Cc2cccc(F)c2)cn1)N1CC2CC2C1` (stereo unspecified), the glutamate EC50 fold shift is 0.859 (inactive).

The values above are taken from PubChem BioAssay AID652205 (Vanderbilt Specialized Chemistry Center, 2013).
